Measurements as given in ChEMBL document CHEMBL4732167, “Structure based design, synthesis, and biological evaluation of imidazole derivatives targeting dihydropteroate synthase enzyme” (Bioorg Med Chem Lett, 2021).
≈ marks a conversion by molar mass, not a printed value.

What was measured:
Aspergillus niger = test: Antifungal activity against Aspergillus niger MTCC 282 assessed as fungal growth inhibition; assay type: functional
Candida albicans = test: Antifungal activity against Candida albicans MTCC 227 assessed as fungal growth inhibition; assay type: functional
Aspergillus clavatus = test: Antifungal activity against Aspergillus clavatus MTCC 1323 assessed as fungal growth inhibition; assay type: functional
Staphylococcus aureus [1] = test: Antibacterial activity against Staphylococcus aureus MTCC 96 assessed as bacterial growth inhibition; assay type: functional
Escherichia coli = test: Antibacterial activity against Escherichia coli MTCC 443 assessed as bacterial growth inhibition; assay type: functional
Pseudomonas aeruginosa = test: Antibacterial activity against Pseudomonas aeruginosa MTCC 1688 assessed as bacterial growth inhibition; assay type: functional
Streptococcus pyogenes = test: Antibacterial activity against Streptococcus pyogenes MTCC 442 assessed as bacterial growth inhibition; assay type: functional
[2] = system: Mycobacterium tuberculosis; test: Antibacterial activity against Mycobacterium tuberculosis H37Rv assessed as bacterial growth inhibition; assay type: functional
Plasmodium falciparum = test: Antimalarial activity against Plasmodium falciparum assessed as parasite growth inhibition; assay type: functional, organism-based
Bacteria = test: Antibacterial activity against ESBL-producing bacteria assessed as bacterial growth inhibition; assay type: functional
How it was run: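 Values are minimum inhibitory concentrations (MIC) in µg/mL, determined at an outside microbiology laboratory.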

Enterococcus = test: Antibacterial activity against vancomycin-resistant Enterococcus assessed as inhibition of bacterial growth; assay type: functional
How it was run: (§1)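 Growth inhibition of the drug-resistant strain was read out as the minimum inhibitory concentration (MIC), reported in µg/mL. The same protocol was also run on an ESBL strain.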

Staphylococcus aureus [3] = test: Antibacterial activity against methicillin-resistant Staphylococcus aureus assessed as inhibition of bacterial growth; assay type: functional; how it was run: as §1
[4] = Antioxidant activity assessed as DPPH radical scavenging activity at 25 ug/ml (reference value: 22 to 40.2 %); assay type: functional; settings: dose 25.0 µg/ml
How it was run: (§2)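 DPPH radical scavenging was measured at 0, 25, 50, 75 and 100 µg/ml of each compound. Ascorbic acid was the reference.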

[5] = Antioxidant activity assessed as DPPH radical scavenging activity at 50 ug/ml (reference value: 22 to 40.2 %); assay type: functional; settings: dose 50.0 µg/ml; how it was run: as §2
[6] = Antioxidant activity assessed as DPPH radical scavenging activity at 75 ug/ml (reference value: 22 to 40.2 %); assay type: functional; settings: dose 75.0 µg/ml; how it was run: as §2
[7] = Antioxidant activity assessed as DPPH radical scavenging activity at 100 ug/ml (reference value: 22 to 40.2 %); assay type: functional; settings: dose 100.0 µg/ml; how it was run: as §2
[8] = Antioxidant activity assessed as nitric oxide radical scavenging activity at 25 ug/ml (reference value: 25.8 to 41.6 %); assay type: functional; settings: dose 25.0 µg/ml
How it was run: (§3)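 Nitric oxide radical scavenging was tested at 0, 25, 50, 75 and 100 µg/ml of compound.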

[9] = Antioxidant activity assessed as nitric oxide radical scavenging activity at 50 ug/ml (reference value: 25.8 to 41.6 %); assay type: functional; settings: dose 50.0 µg/ml; how it was run: as §3
[10] = Antioxidant activity assessed as nitric oxide radical scavenging activity at 75 ug/ml (reference value: 25.8 to 41.6 %); assay type: functional; settings: dose 75.0 µg/ml; how it was run: as §3
[11] = Antioxidant activity assessed as nitric oxide radical scavenging activity at 100 ug/ml (reference value: 25.8 to 41.6 %); assay type: functional; settings: dose 100.0 µg/ml; how it was run: as §3
[12] = Antioxidant activity assessed as hydrogen peroxide radical scavenging activity at 25 ug/ml (reference value: 23.6 to 43.1 %); assay type: functional; settings: dose 25.0 µg/ml
How it was run: (§4)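 Hydrogen peroxide scavenging was measured across a compound series of 0, 25, 50, 75 and 100 µg/ml.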

[13] = Antioxidant activity assessed as hydrogen peroxide radical scavenging activity at 50 ug/ml (reference value: 23.6 to 43.1 %); assay type: functional; settings: dose 50.0 µg/ml; how it was run: as §4
[14] = Antioxidant activity assessed as hydrogen peroxide radical scavenging activity at 75 ug/ml (reference value: 23.6 to 43.1 %); assay type: functional; settings: dose 75.0 µg/ml; how it was run: as §4
[15] = Antioxidant activity assessed as hydrogen peroxide radical scavenging activity at 100 ug/ml (reference value: 23.6 to 43.1 %); assay type: functional; settings: dose 100.0 µg/ml; how it was run: as §4

Row | Compound | MFC (Aspergillus niger) | MFC (Candida albicans) | MFC (Aspergillus clavatus) | MIC (Staphylococcus aureus [1]) | MIC (Escherichia coli) | MIC (Pseudomonas aeruginosa) | MIC (Streptococcus pyogenes) | MIC [2] | IC50 (Plasmodium falciparum) | MIC (Bacteria) | Activity [4] | Activity [5] | Activity [6] | Activity [7] | Activity [8] | Activity [9] | Activity [10] | Activity [11] | Activity [12] | Activity [13] | also measured
1 | NYSTATIN | 100 µg/mL | 100 µg/mL | 100 µg/mL | – | – | – | – | – | – | – | – | – | – | – | – | – | – | – | – | – | –
2 | CC(=O)c1c(C)nc(SCC(=O)Nc2ccc(OCc3ccc(Cl)cc3)cc2)n1-c1ccc(Cl)cc1 | > 1000 µg/mL | 1000 µg/mL (≈ 1850 µM) | > 1000 µg/mL | 100 µg/mL (≈ 185 µM) | 250 µg/mL (≈ 463 µM) | 125 µg/mL (≈ 231 µM) | 100 µg/mL (≈ 185 µM) | 25 µg/mL (≈ 46.3 µM) | 0.56 µg/mL (≈ 1.04 µM) | 500 µg/mL (≈ 925 µM) | 41.2% | 51.7% | 58.6% | 85.7% | 47.3% | 64.3% | 80.6% | 88.8% | 47.8% | 59.4% | MIC (Enterococcus): 500 µg/mL (≈ 925 µM); MIC (Staphylococcus aureus [3]): 125 µg/mL (≈ 231 µM); Activity [14]: 75.2%; Activity [15]: 89.7%
3 | CC(=O)c1c(C)nc(SCC(=O)Nc2ccc(OCc3ccc(Cl)cc3)cc2)n1-c1ccccc1 | 500 µg/mL (≈ 988 µM) | > 1000 µg/mL | 500 µg/mL (≈ 988 µM) | 250 µg/mL (≈ 494 µM) | 100 µg/mL (≈ 198 µM) | 25 µg/mL (≈ 49.4 µM) | 62.5 µg/mL (≈ 124 µM) | 12.5 µg/mL (≈ 24.7 µM) | 1.45 µg/mL (≈ 2.87 µM) | 125 µg/mL (≈ 247 µM) | 52.1% | 68.2% | 76% | 84.7% | 49.5% | 61.4% | 76.9% | 88.4% | 42.6% | 59.4% | MIC (Enterococcus): 100 µg/mL (≈ 198 µM); MIC (Staphylococcus aureus [3]): 100 µg/mL (≈ 198 µM); Activity [14]: 67.3%; Activity [15]: 79.6%
4 | CC(=O)c1c(C)nc(SCC(=O)Nc2ccc(OC(=O)c3ccc(Cl)cc3)cc2)n1-c1ccc(Br)cc1 | 500 µg/mL (≈ 835 µM) | 1000 µg/mL (≈ 1670 µM) | 500 µg/mL (≈ 835 µM) | 250 µg/mL (≈ 417 µM) | 125 µg/mL (≈ 209 µM) | 100 µg/mL (≈ 167 µM) | 100 µg/mL (≈ 167 µM) | 12.5 µg/mL (≈ 20.9 µM) | 1.04 µg/mL (≈ 1.74 µM) | 250 µg/mL (≈ 417 µM) | 45.2% | 52.1% | 65.2% | 83.1% | 38% | 62.4% | 82.3% | 90.8% | 38.7% | 54.2% | MIC (Enterococcus): 500 µg/mL (≈ 835 µM); MIC (Staphylococcus aureus [3]): 500 µg/mL (≈ 835 µM); Activity [14]: 68.9%; Activity [15]: 86.1%
5 | CC(=O)c1c(C)nc(SCC(=O)Nc2ccc(OCc3ccc(F)cc3)cc2)n1-c1ccc(Cl)cc1 | 1000 µg/mL (≈ 1910 µM) | 1000 µg/mL (≈ 1910 µM) | 1000 µg/mL (≈ 1910 µM) | 100 µg/mL (≈ 191 µM) | 50 µg/mL (≈ 95.4 µM) | 25 µg/mL (≈ 47.7 µM) | 100 µg/mL (≈ 191 µM) | 62.5 µg/mL (≈ 119 µM) | 0.73 µg/mL (≈ 1.39 µM) | 62.5 µg/mL (≈ 119 µM) | 42.9% | 58.6% | 67% | 91% | 50.8% | 58.3% | 84.3% | 89.5% | 51% | 68.4% | MIC (Enterococcus): 62.5 µg/mL (≈ 119 µM); MIC (Staphylococcus aureus [3]): 125 µg/mL (≈ 239 µM); Activity [14]: 74.5%; Activity [15]: 88.1%
6 | COc1ccc(-n2c(SCC(=O)Nc3ccc(OC(=O)c4cccs4)cc3)nc(C)c2C(C)=O)cc1 | 500 µg/mL (≈ 959 µM) | 1000 µg/mL (≈ 1920 µM) | 500 µg/mL (≈ 959 µM) | 25 µg/mL (≈ 47.9 µM) | 12.5 µg/mL (≈ 24 µM) | 12.5 µg/mL (≈ 24 µM) | 50 µg/mL (≈ 95.9 µM) | 25 µg/mL (≈ 47.9 µM) | 0.45 µg/mL (≈ 0.863 µM) | 62.5 µg/mL (≈ 120 µM) | 46.8% | 56.1% | 68.1% | 81.6% | 42.3% | 69.1% | 76.8% | 81.7% | 39.4% | 61% | MIC (Enterococcus): 100 µg/mL (≈ 192 µM); MIC (Staphylococcus aureus [3]): 100 µg/mL (≈ 192 µM); Activity [14]: 76.4%; Activity [15]: 82.3%
7 | COC1=CC(=O)C[C@@H](C)[C@]12Oc1c(Cl)c(OC)cc(OC)c1C2=O [GRISEOFULVIN] | 100 µg/mL (≈ 283 µM) | 500 µg/mL (≈ 1420 µM) | 100 µg/mL (≈ 283 µM) | – | – | – | – | – | – | – | – | – | – | – | – | – | – | – | – | – | –
8 | C=C[C@H]1CN2CC[C@H]1C[C@H]2[C@H](O)c1ccnc2ccc(OC)cc12 [QUININE] | – | – | – | – | – | – | – | – | 0.268 µg/mL (≈ 0.826 µM) | – | – | – | – | – | – | – | – | – | – | – | –
9 | CCn1cc(C(=O)O)c(=O)c2cc(F)c(N3CCNCC3)cc21 [NORFLOXACIN] | – | – | – | 10 µg/mL (≈ 31.3 µM) | 10 µg/mL (≈ 31.3 µM) | 10 µg/mL (≈ 31.3 µM) | 10 µg/mL (≈ 31.3 µM) | – | – | – | – | – | – | – | – | – | – | – | – | – | –
10 | O=C(N[C@H](CO)[C@H](O)c1ccc([N+](=O)[O-])cc1)C(Cl)Cl [CHLORAMPHENICOL] | – | – | – | 50 µg/mL (≈ 155 µM) | 50 µg/mL (≈ 155 µM) | 50 µg/mL (≈ 155 µM) | 50 µg/mL (≈ 155 µM) | – | – | – | – | – | – | – | – | – | – | – | – | – | –
11 | CC(=O)c1c(C)nc(SCC(=O)Nc2ccc(OC(=O)c3ccc(Cl)cc3)cc2)n1-c1ccc(Cl)cc1 | > 1000 µg/mL | > 1000 µg/mL | > 1000 µg/mL | 125 µg/mL (≈ 225 µM) | 250 µg/mL (≈ 451 µM) | 100 µg/mL (≈ 180 µM) | 100 µg/mL (≈ 180 µM) | – | 0.46 µg/mL (≈ 0.83 µM) | 1000 µg/mL (≈ 1800 µM) | 36.9% | 49.3% | 64.9% | 84.5% | 41.8% | 58.3% | 81.9% | 89.4% | 50.8% | 66.6% | Activity [14]: 80%; Activity [15]: 93.6%
12 | O=C(O)c1cn(C2CC2)c2cc(N3CCNCC3)c(F)cc2c1=O [CIPROFLOXACIN] | – | – | – | 50 µg/mL (≈ 151 µM) | 25 µg/mL (≈ 75.4 µM) | – | 50 µg/mL (≈ 151 µM) | – | – | – | – | – | – | – | – | – | – | – | – | – | –
13 | CC1(C)S[C@@H]2[C@H](NC(=O)[C@H](N)c3ccccc3)C(=O)N2[C@H]1C(=O)O [AMPICILLIN] | – | – | – | 250 µg/mL (≈ 715 µM) | 100 µg/mL (≈ 286 µM) | 100 µg/mL (≈ 286 µM) | 100 µg/mL (≈ 286 µM) | – | – | – | – | – | – | – | – | – | – | – | – | – | –
14 | GENTAMICIN | – | – | – | 0.25 µg/mL | 0.05 µg/mL | 1 µg/mL | 0.5 µg/mL | – | – | – | – | – | – | – | – | – | – | – | – | – | –
15 | NNC(=O)c1ccncc1 [ISONIAZID] | – | – | – | – | – | – | – | 0.2 µg/mL (≈ 1.46 µM) | – | – | – | – | – | – | – | – | – | – | – | – | –
